Screening results from PubChem.
Yeast lifespan up: compounds extending yeast replicative lifespan, primary screen, S. cerevisiae, OD615; inhibition of the nicotinamide effect, % at 10 µM; S. cerevisiae growth with nicotinamide; deaD strain in restrictive glucose medium; AID 775, 2007; hit rate 0.68% among 130,000;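 active = inhibition above a set limit, placed 3 SD over the median of all compounds, cut at about 26% in these data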;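 also: 0% = nicotinamide-treated wells and 100% = cells grown without nicotinamide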
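Buffer or medium: CSMM-D glucose medium, restrictive; test system: modified budding yeast, DeaD strain; compound: single dose 10 µM compound, 0.25% DMSO; schedule: culture preincubation 4 h, compound exposure 48 h, both 30 °C; detection: optical density (absorbance) at 615 nm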
PostGolgi yeast: phenotypic screen on post-Golgi transport, primary screen; AID 739, 2007; inhibition, % at 10 µM; hit rate 0.9% among 98,000; post-Golgi transport phenotypic cell assay;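 also: yeast cells grown in 1536-well plates; yeast grown about 18 h at 30C before absorbance read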
Yeast growth inh: growth inhibitors of yeast BB579 in restrictive medium, primary screen, yeast lifespan-shortening project, S. cerevisiae | inhibition, % at 10 µM | OD615, 48 h | hit rate 0.51% among 140,000;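 active = inhibition above a set limit, 3 SD over the mean compound inhibition, cut at about 44% in these data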
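Test system: Saccharomyces cerevisiae DeaD strain BB579, replicative lifespan model yeast | Buffer or medium: Restrictive CSMM-D medium | Doses: One dose, 10 µM compound with 0.25% DMSO | Incubation: 48 h exposure, 30 °C | Detection: Culture absorbance at 615 nm | Control set: Amphotericin B at 10 µg/mL as positive control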
PostGolgi ctrl: growth inhibition of yeast control strain, primary screen, counter-screen for post-Golgi transport modulator project. AID 738, 2007. efflux-deficient yeast background strain, growth absorbance A615, 16 h. hit rate 5% among 98,000. inhibition, % at 10 µM
* hit, by the source's call; / = no result given. The full list was thinned out, with hits kept by preference. Rule as the data show it, unless noted: active = inhibition above about 30%; inactive = the rest.

SMILES	Yeast lifespan up	PostGolgi yeast	Yeast growth inh	PostGolgi ctrl
COc1ccc(C(=O)Cn2c(C(=O)/C=C/c3ccccc3)nc3ccccc32)cc1	16.6	-8.8	-66.9	-2.7
O=C(NC(=O)N1CCN(c2ccccc2F)CC1)c1ccccc1	-8.5	2.8	-37.0	15.0
O=C(CC(=O)c1ccccc1O)c1cccc(F)c1	-12.1	9.9	19.9	37.9*
CCCCNc1nc(N(C)c2ccccc2)nc(-n2ccnc2)n1	-7.4	96.0*	-9.9	68.9*
Cn1cccc1C(=O)NC(=O)CSc1cccc[n+]1[O-]	-11.0	0.9	95.1*	5.1
CNC(=O)CSc1nc(N)c2c3c(sc2n1)CCC3	-17.0	6.8	-41.3	4.3
O=C(Cn1c(=O)oc2ccccc21)N1CCN(c2ccccc2)CC1	-14.5	11.8	-33.2	31.1*
O=C1Nc2ccccc2C12NCCc1c2[nH]c2ccccc12 (centres undefined)	-18.0	3.4	-14.5	-6.2
Cc1ccc(S(=O)(=O)Nc2nc3ccccc3s2)cc1	-9.4	0.0	-32.5	32.3*
Cc1cc(-c2nn3c(-c4ccccc4)nnc3s2)c2ccccc2n1	-15.3	5.8	-32.2	16.6
Cc1cc(Br)ccc1NC(=O)CN1C(=O)C2C3CC(c4ccccc4)C(C3)C2C1=O (centres undefined)	-9.9	2.2	-38.5	53.3*
O=S(=O)(Nc1cccc(-c2nc3cccnc3s2)c1)c1ccc2c(c1)OCCO2	-5.1	30.4*	-38.1	80.4*
O=C(NCCc1csc(-c2ccc(C(F)(F)F)cc2)n1)c1cccs1	-8.9	3.8	-7.8	82.3*
COc1cccc(C(=O)Nc2ccccc2)c1	-6.1	14.7	-16.9	0.3
O=C(C1CCCO1)N1CCN(C(=S)Nc2ccccc2F)CC1 (centres undefined)	2.8	/	-28.1	/
Cc1[nH]c(=O)[nH]c(=O)c1S(=O)(=O)N1CCCC1	-6.2	-0.5	0.2	1.9
CC1CCCC(NC(=O)COC(=O)Cc2ccsc2)C1C (centres undefined)	1.5	4.8	-30.3	10.9
CCS(=O)(=O)N1CCN(C(=O)c2cc(OC)cc(OC)c2)CC1	-3.5	2.0	-27.0	31.3*
O=C(CCN1C(=O)C2C3C=CC(C3)C2C1=O)NCCN1CCCc2ccccc21 (centres undefined)	-22.7	-1.6	-7.1	38.5*
Cc1ccc(N2CCN(C(=O)c3ccccc3F)CC2)c(C)c1	-9.3	-0.7	-11.9	41.9*
COc1ccc(-c2nnc3c4ccccc4c(C)nn23)cc1	-5.0	0.8	49.4*	43.8*
CCOC(=O)C1CCCN(C(=S)Nc2ccc(C)cc2C)C1 (centres undefined)	22.9	4.3	-2.8	11.8
O=C(O)/C=C/C(=O)Nc1ccccc1-c1ccccc1	-1.4	4.0	-1.1	-5.3
Cc1cc(N2CCN(c3ccccc3Cl)CC2)n2cc(-c3ccccc3)nc2n1	2.4	1.1	-37.0	34.0*
Cc1nn(-c2ccccc2)c(C)c1/C=N/NC(=O)c1cc(C2CC2)[nH]n1	-1.6	-2.9	-1.4	2.3
SMILES	Yeast lifespan up	PostGolgi yeast	Yeast growth inh	PostGolgi ctrl
C(=C\c1nc(N2CCCCCC2)c2ccccc2n1)/c1ccccc1	-7.1	/	74.4*	/
CCOC(=O)c1c(CN2CCN(C)CC2)oc2ccc(OC)cc12	-19.4	-1.3	-12.9	-14.9
COCCCNC(=O)CS(=O)(=O)Cc1nc(-c2ccccc2C)oc1C	-1.9	8.4	-15.7	2.3
COc1cc(NC(=O)CCCC(=O)OCC(F)(F)C(F)F)nc(OC)n1	-12.8	-1.4	-60.1	9.6
O=C(/C=C/c1ccccc1)N/C(=C/c1ccccc1)C(=O)Nc1ccc(C(=O)O)cc1	4.8	/	-16.4	/
O=C(O)CSc1cccc[n+]1[O-]	-3.3	3.3	89.8*	0.2
COc1ccc(S(=O)(=O)N2CCC(C(=O)N3CCc4ccccc4C3)CC2)cc1Cl	-8.1	-2.2	-10.2	48.7*
CCOC(=O)c1c(CN2CCN(c3ccccc3)CC2)oc2ccc(O)cc12	-6.8	-1.8	-22.0	32.5*
COc1ccc(C(=O)NC(=S)Nc2ccc3c4c(cccc24)CC3)cc1OC	6.5	/	-34.4	/
CC(C)(C)C(=O)n1nc(-c2ccccc2)oc1=O	4.2	/	-30.8	/
Nc1nc2sc3c(c2c(=O)s1)CCCC3	-20.9	-1.2	52.8*	38.8*
CCOc1ccc(N/N=C(/C#N)C(N)=O)cc1	-7.9	104.2*	96.8*	89.6*
CCOC(=O)c1c(N)sc2c(O)c(Br)ccc12	-15.3	12.3	-25.1	48.6*
Cn1cc(C(=O)c2ccc(Cl)cc2)cc1-c1nc2ccccc2n1C	-28.1	9.0	-41.2	40.0*
Cc1ccc(S(=O)(=O)Cn2nnnc2C(c2ccccc2)N2CCN(c3ccccc3)CC2)cc1 (centres undefined)	/	/	-46.9	/
O=C(CSc1nnc(C2CC2)n1Cc1ccccc1)c1cc2ccccc2o1	-2.1	-5.6	-11.3	8.8
